Experiment [1] concerns the target T1, Serotonin receptor 2a and 2c (5HT2A and 5HT2C) (Rattus norvegicus, UniProt P08909+P14842). Briefly: Tested for the binding affinity against the site labelled by the 5-hydroxytryptamine 2A receptor - 5-hydroxytryptamine 2C receptor antagonist [3H] ketanserin. It counts as protein assay. In outline:
(§1)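 Rat frontal cortex homogenate in 50 mM Tris HCl pH 7.4 with 0.5 mM EDTA, 0.1% ascorbate, pargyline and 5.7 mM CaCl2; 200–400 μg protein. […] Nonspecific binding defined by 10 μM cinanserin. Triplicate determinations, scintillation counting.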

Experiment [2] is filed under the species Rattus norvegicus. In words: Effective dose in rat. Type of experiment: functional. In outline: (§2)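 Rats trained on a two-lever FR50 food-reinforced task to discriminate LSD tartrate (0.08 mg/kg, ip, 30 min pre-session) from saline. Test drugs were given ip in 0.9% saline, 1 mL/kg, 30 min before extinction test sessions ended at 50 presses; failure within 5 min was scored as disruption. Quantal %SDL per dose. ED50 with 95% CI by Litchfield–Wilcoxon log-probit, not calculated if ≥50% disrupted.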

In experiment [3] the target is T2, 5-hydroxytryptamine receptor 1A (Rattus norvegicus, UniProt P19327).
T2 sequence (P19327 whole entry): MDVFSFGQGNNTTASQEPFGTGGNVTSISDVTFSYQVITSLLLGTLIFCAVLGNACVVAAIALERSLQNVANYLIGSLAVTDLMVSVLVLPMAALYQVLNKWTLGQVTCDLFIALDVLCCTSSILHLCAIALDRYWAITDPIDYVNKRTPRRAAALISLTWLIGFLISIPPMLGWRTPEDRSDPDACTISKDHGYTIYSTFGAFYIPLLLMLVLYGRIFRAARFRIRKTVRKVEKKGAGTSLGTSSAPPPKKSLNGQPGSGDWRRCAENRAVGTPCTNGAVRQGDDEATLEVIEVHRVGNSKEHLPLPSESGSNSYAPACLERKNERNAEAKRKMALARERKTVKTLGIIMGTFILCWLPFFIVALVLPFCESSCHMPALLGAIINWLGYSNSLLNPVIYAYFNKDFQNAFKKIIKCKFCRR
Briefly: Tested for the binding affinity against the site labelled by the 5-hydroxytryptamine 1A receptor agonist [3H]- 8-OH-DPAT. The essentials: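 [3H]-8-OH-DPAT binding in rat brain homogenate (frontal cortex or hippocampus) in 50 mM Tris HCl pH 7.4 with EDTA, ascorbate and pargyline; 200–400 μg protein. 15 min at 37 °C, then GF/C filtration. Nonspecific binding defined by 10 μM 5-HT. Triplicates, scintillation counting.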

The target of experiment [4] is T1, Serotonin receptor 2a and 2c (5HT2A and 5HT2C). Briefly: Tested for the binding affinity against the site labelled by the 5-hydroxytryptamine 2A receptor - 5-hydroxytryptamine 2C receptor agonist [125I]- - (+/-)DOI. It counts as protein assay. The essentials:
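Rat frontal cortex homogenate, pooled and preincubated twice at 37 °C. Buffer was 50 mM Tris HCl pH 7.4 with 0.5 mM EDTA, 0.1% ascorbate, pargyline and MgCl2; 200–400 μg protein. 0.1 nM [125I]DOI was competed by 8–10 test concentrations, 15 min at 37 °C, then GF/C filtration. Nonspecific binding defined by 10 μM cinanserin. Triplicates, gamma counting.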

For experiment [5] the target is unchanged. Briefly: Tested for the binding affinity against the site labelled by the 5-hydroxytryptamine 2A receptor - 5-hydroxytryptamine 2C receptor antagonist [3H]- ketanserin. It counts as protein assay. The essentials:
as §1

The species named for experiment [6] is Rattus norvegicus. In words: The percentage of rats selecting the drug lever at each dose. It counts as functional. The essentials: as §2

The text below walks through data of ChEMBL document CHEMBL1127290, “1-(2,5-Dimethoxy-4-(trifluoromethyl)phenyl)-2-aminopropane: a potent serotonin 5-HT2A/2C agonist” (J Med Chem, 1994).

Where “and” joins values, the source holds several entries; their conditions need not be identical. Identical values can stand only once.

In the case of `COc1cc(C(F)(F)F)c(OC)cc1CCN`, the Ki in experiment [1] was determined as 74.5 nM; in experiment [3], 3420 nM; in experiment [4], 1.1 nM. Moreover, the ED50 in the experiment listed under Rattus norvegicus [2] stood at 0.82 µmol/kg.
Turning to `COc1cc(CCN)c(OC)cc1I`, the 50% effective dose (ED50) in the experiment filed under Rattus norvegicus [2] was 1.04 µmol/kg. Further, the Ki came out at 1.9 nM in experiment [4] and 80.9 nM in experiment [5].
In the case of `COc1cc(CC(C)N)c(OC)cc1I` (centres undefined), the ED50 in the experiment filed under Rattus norvegicus [2] was determined as 0.97 µmol/kg. Also, the SDL in the experiment filed under Rattus norvegicus [6] is 80% [middle of 4 runs].
Take `COc1cc(C(F)(F)F)c(OC)cc1CC(C)N` (centres undefined): the inhibition constant (Ki) came to 2220 nM in experiment [3], 1.5 nM in experiment [4] and 33 nM in experiment [5]. The SDL in the experiment listed under Rattus norvegicus [6] is 62.5% and 80% and 100%.
`COc1cc(CC(C)N)c(OC)cc1Br` (centres undefined) [BROLAMFETAMINE] displayed a median effective dose (ED50) in the experiment listed under Rattus norvegicus [2] of 1.12 µmol/kg.
